Measured values: ChEMBL document CHEMBL4689842, “EUbOPEN Chemogenomics Library wave 1” (2021)
Several values for one entry are separate records, joined by “and”; a condition that tells them apart may be missing. Equal entries are not always repeated.

Test system: HEK-293T
Experiment: Multiplex assay against HEK293T;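 for Population Tubulin-Different-Phenotype (%): share of the cells with healthy nuclei that show this phenotype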
Format: toxicity, cell-based
Settings: human
Summary of the method: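 Phenotypes for tubulin, mitochondrial mass and membrane permeability are expressed as per cents of healthy-nucleus cells. Cells were stained live at seeding with Hoechst33342, BioTracker Green Microtubule Cytoskeleton Dye, MitoTracker Red and Annexin V Alexa Fluor 680, then imaged after compound addition on a CQ1 microscope at 37°C and 5% CO2. Machine-learning gating in CellPathfinder separated Hoechst high-intensity objects from normal cells, divided normal cells by nuclear state (healthy, pyknosed, fragmented) and divided pyknosed cells into mitotic or apoptotic.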

[1] = 12 h, 1 µM, compound concentration 1 uM, replicate 1
[2] = 12 h, 1 µM, compound concentration 1 uM, replicate 2
[3] = 12 h, 10 µM, compound concentration 10 uM, replicate 1
[4] = 12 h, 10 µM, compound concentration 10 uM, replicate 2
[5] = 24 h, 1 µM, compound concentration 1 uM, replicate 1
[6] = 24 h, 1 µM, compound concentration 1 uM, replicate 2
[7] = 24 h, 10 µM, compound concentration 10 uM, replicate 1
[8] = 24 h, 10 µM, compound concentration 10 uM, replicate 2
[9] = 48 h, 10 µM, compound concentration 10 uM, replicate 1
[10] = 48 h, 10 µM, compound concentration 10 uM, replicate 2

CCOC(=O)Nc1cc(-c2ccc(C)c(NS(C)(=O)=O)c2)nn2c(C)nnc12
Population Apoptotic (%) [1]: 18%
Population Fragmented Nuclei (%) [1]: 13%
Population Healthy Nuclei (%) [1]: 68%
Population Hoechst High Intensity Objects (%) [1]: 9%
Population Membrane Permeable-Phenotype (%) [1]: 3%
Population Mitochondria Different-Phenotype (%) [1]: 3%
Population Mitotic Cells (%) [1]: 81%
Population Normal (%) [1]: 90%
Population Pyknosed Nuclei (%) [1]: 17%
Population Tubulin-Different-Phenotype (%) [1]: 2%
Total Cell Count [1]: 561
Population Apoptotic (%) [2]: 12%
Population Fragmented Nuclei (%) [2]: 10%
Population Healthy Nuclei (%) [2]: 87%
Population Hoechst High Intensity Objects (%) [2]: 2%
Population Membrane Permeable-Phenotype (%) [2]: 0%
Population Mitochondria Different-Phenotype (%) [2]: 6%
Population Mitotic Cells (%) [2]: 87%
Population Normal (%) [2]: 97%
Population Pyknosed Nuclei (%) [2]: 2%
Population Tubulin-Different-Phenotype (%) [2]: 0%
Total Cell Count [2]: 1857
Population Apoptotic (%) [3]: 44% and 28%
Population Fragmented Nuclei (%) [3]: 19% and 8%
Population Hoechst High Intensity Objects (%) [3]: 12% and 6%
Population Membrane Permeable-Phenotype (%) [3]: 0% and 2%
Population Mitotic Cells (%) [3]: 55% and 71%
Population Normal (%) [3]: 88% and 93%
Total Cell Count [3]: 275 and 719
Population Apoptotic (%) [4]: 4% and 3%
Population Fragmented Nuclei (%) [4]: 16%
Population Healthy Nuclei (%) [4]: 79% and 50%
Population Hoechst High Intensity Objects (%) [4]: 3% and 4%
Population Mitochondria Different-Phenotype (%) [4]: 6% and 8%
Population Mitotic Cells (%) [4]: 95% and 96%
Population Normal (%) [4]: 96% and 95%
Population Tubulin-Different-Phenotype (%) [4]: 1%
Population Apoptotic (%) [5]: 13%
Population Fragmented Nuclei (%) [5]: 11%
Population Healthy Nuclei (%) [5]: 78%
Population Hoechst High Intensity Objects (%) [5]: 7%
Population Membrane Permeable-Phenotype (%) [5]: 4%
Population Mitochondria Different-Phenotype (%) [5]: 2%
Population Mitotic Cells (%) [5]: 86%
Population Normal (%) [5]: 92%
Population Pyknosed Nuclei (%) [5]: 9%
Population Tubulin-Different-Phenotype (%) [5]: 0%
Total Cell Count [5]: 702
Population Apoptotic (%) [6]: 6%
Population Fragmented Nuclei (%) [6]: 32%
Population Healthy Nuclei (%) [6]: 65%
Population Hoechst High Intensity Objects (%) [6]: 4%
Population Membrane Permeable-Phenotype (%) [6]: 0%
Population Mitochondria Different-Phenotype (%) [6]: 1%
Population Mitotic Cells (%) [6]: 93%
Population Normal (%) [6]: 95%
Population Pyknosed Nuclei (%) [6]: 2%
Total Cell Count [6]: 3024
Population Apoptotic (%) [7]: 42% and 17%
Population Fragmented Nuclei (%) [7]: 16% and 17%
Population Healthy Nuclei (%) [7]: 34% and 77%
Population Hoechst High Intensity Objects (%) [7]: 9% and 6%
Population Membrane Permeable-Phenotype (%) [7]: 1% and 6%
Population Mitotic Cells (%) [7]: 57% and 82%
Population Normal (%) [7]: 90% and 93%
Population Tubulin-Different-Phenotype (%) [7]: 1% and 2%
Population Healthy Nuclei (%) [8]: 68% and 53%
Population Hoechst High Intensity Objects (%) [8]: 2% and 5%
Population Mitochondria Different-Phenotype (%) [8]: 1%
Population Mitotic Cells (%) [8]: 98% and 95%
Population Normal (%) [8]: 97% and 94%
Population Apoptotic (%) [9]: 38%
Population Fragmented Nuclei (%) [9]: 19%
Population Healthy Nuclei (%) [9]: 48%
Population Hoechst High Intensity Objects (%) [9]: 11%
Population Membrane Permeable-Phenotype (%) [9]: 1%
Population Mitochondria Different-Phenotype (%) [9]: 4%
Population Mitotic Cells (%) [9]: 61%
Population Normal (%) [9]: 88%
Population Pyknosed Nuclei (%) [9]: 32%
Population Tubulin-Different-Phenotype (%) [9]: 1%
Total Cell Count [9]: 380
Population Apoptotic (%) [10]: 4%
Population Fragmented Nuclei (%) [10]: 9%
Population Healthy Nuclei (%) [10]: 83%
Population Hoechst High Intensity Objects (%) [10]: 2%
Population Mitochondria Different-Phenotype (%) [10]: 0%
Population Mitotic Cells (%) [10]: 95%
Population Normal (%) [10]: 97%
Population Pyknosed Nuclei (%) [10]: 7%
Population Tubulin-Different-Phenotype (%) [10]: 0%
Total Cell Count [10]: 566
